# Source: ChEMBL document CHEMBL4152289, “Novel 8-nitroquinolin-2(1H)-ones as NTR-bioactivated antikinetoplastid molecules: Synthesis, electrochemical and SAR study” (Eur J Med Chem, 2018)
# How the values were obtained:
# [1] = Electrochemical behavior of the compound assessed as redox potential corrected toward normal hydrogen electrode at 10^-3 mol/L by cyclic voltammetry; conditions: 1000 µM
# [2] = test system: Leishmania infantum; experiment: microbe, parasite or virus in culture; type: functional, organism-based; conditions: MHOM/MA/67/ITMAP-263, 48 h
# [3] = test system: Trypanosoma brucei brucei; experiment: Antitrypanosomal activity against trypomastigote stage of Trypanosoma brucei brucei AnTat 1.9 assessed as decrease in parasite viability after 69 hrs by Alamar Blue assay; type: functional, organism-based; conditions: AnTat 1.9, 69 h
# [4] = test system: HepG2; experiment: Cytotoxicity against human HepG2 cells assessed as decrease in cell viability after 72 hrs by MTT assay; conditions: hepg2, 72 h
# [5] = test system: THP-1; experiment: Cytotoxicity against human THP1 cells assessed as decrease in cell viability after 72 hrs by MTT assay; type: cell-based; conditions: thp-1, 72 h
# Outline: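 PMA-differentiated THP-1 (50 ng/mL final), 10⁶ cells/mL in complete RPMI, 48 h. Compounds in DMSO (<0.5% v/v) for 72 h at 37 °C. MTT 0.5 mg/mL for 2 h, formazan dissolved in DMSO, A570 with 630 nm reference. Viability expressed as percent of untreated control; doxorubicin as positive control; 50% cytotoxic concentration from dose–response curve.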
# [6] = test system: Leishmania donovani; experiment: Antileishmanial activity against amastigote stage of Leishmania donovani MHOM/IN/00/DEVI infected in human THP1 cells assessed as inhibition of parasite infection after 120 hrs by Giemsa staining-based microscopic method; type: functional, organism-based; conditions: THP-1, 120 h
# Outline: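 THP-1 cells differentiated with PMA (50 ng/mL final), 48 h at 37 °C, 6% CO2, then infected 10:1 with promastigotes acid-primed 24 h at 27 °C in Schneider 20% FCS pH 5.4. After 24 h, compounds in DMSO (<0.5% v/v) added in duplicate for 120 h. Methanol fixation and Giemsa staining; ≥200 cells counted. IC50 is the concentration halving infected macrophages, nonlinear regression, mean of three independent experiments.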
Structure (SMILES),Activity [1] [V],IC50 [2] [µM],IC50 [3] [µM],CC50 [4] [µM],CC50 [5] [µM],IC50 [6] [µM]
O=c1[nH]c2c([N+](=O)[O-])cccc2cc1Cl,-0.47,16,1.2,85,,
CC(=O)Nc1ccccc1[N+](=O)[O-],-0.68,> 100,> 50,> 100,,
Cc1ccc2ccc(=O)[nH]c2c1[N+](=O)[O-],-0.71,> 100,> 50,> 100,,
Cn1c(=O)ccc2ccccc21,,> 100,> 50,> 100,,
CC(C)(C)OC(=O)NCCOCCOCCNCc1cc(=O)[nH]c2c([N+](=O)[O-])cccc12,,> 100,2.5,> 100,,
COc1ccc([N+](=O)[O-])c2[nH]c(=O)ccc12,-0.65,> 100,> 50,> 100,,
Cc1ccc(C(=O)Nc2ccc(S(=O)(=O)O)c3cc(S(=O)(=O)O)cc(S(=O)(=O)O)c23)cc1NC(=O)c1cccc(NC(=O)Nc2cccc(C(=O)Nc3cc(C(=O)Nc4ccc(S(=O)(=O)O)c5cc(S(=O)(=O)O)cc(S(=O)(=O)O)c45)ccc3C)c2)c1 [SURAMIN],,,,> 100,,
O=c1cc(Br)c2cccc([N+](=O)[O-])c2[nH]1,-0.51,20.3,5.5,60,,
C[C@@H]1[C@H](O)[C@@H](C)/C=C/C=C/C=C/C=C/C=C/C=C/C=C/[C@H](O[C@@H]2O[C@H](C)[C@@H](O)[C@H](N)[C@@H]2O)C[C@@H]2O[C@](O)(C[C@@H](O)C[C@@H](O)[C@H](O)CC[C@@H](O)C[C@@H](O)CC(=O)O[C@H]1C)C[C@H](O)[C@H]2C(=O)O [AMPHOTERICIN B],,0.06,,,3.6,0.4
COc1nc2c([N+](=O)[O-])cccc2cc1Br,-0.86,> 6.2,0.4,> 6.2,,
O=[N+]([O-])c1cccc2cccnc12,-0.84,> 100,17.9,> 100,,

# The next lines start with results.
Activity [1] [V],IC50 [2] [µM],IC50 [3] [µM],Structure (SMILES),CC50 [4] [µM],CC50 [5] [µM],IC50 [6] [µM]
-1.86,> 100,> 50,Oc1ccc2ccccc2n1,> 100,,
,,15.8,"NCCC[C@](N)(C(=O)O)C(F)F [EFLORNITHINE, (S)-]",> 100,,
-0.67,> 100,> 50,O=[N+]([O-])c1cccc2nc(O)ccc12,> 100,,
-0.82,> 100,2.3,O=[N+]([O-])c1ccc2nc(O)ccc2c1,> 100,,
-0.75,> 100,> 50,COc1ccc2ccc(=O)[nH]c2c1[N+](=O)[O-],> 100,,
